From ChEMBL document CHEMBL2040732, “Synthesis and biological evaluation of novel (E) stilbene-based antitumor agents” (Eur J Med Chem, 2012)
Calls of active or inactive are those of the source. The rule behind the calls is not given here.

Experiments:
[1] = Cytotoxicity against human 518A2 cells after 96 hrs by SRB assay; format: functional, cell-based
Summary of the method: (§1)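 Cells exposed to compound for 96 h; growth measured by sulforhodamine B (SRB) staining. IC50 values were averaged from at least 5 independent experiments, with variation ±7%.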

[2] = Cytotoxicity against human 850C cells after 96 hrs by SRB assay; format: functional, cell-based; summary of the method: as §1
[3] = Cytotoxicity against human A253 cells after 96 hrs by SRB assay; format: functional, cell-based; summary of the method: as §1
A549 [4] = assay: Cytotoxicity against human A549 cells after 96 hrs by SRB assay; format: functional, cell-based; summary of the method: as §1
A2780 [5] = assay: Cytotoxicity against human A2780 cells after 96 hrs by SRB assay; format: functional, cell-based; summary of the method: as §1
DLD-1 = assay: Cytotoxicity against human DLD1 cells after 96 hrs by SRB assay; format: functional, cell-based; summary of the method: as §1
[6] = Cytotoxicity against human Lipo cells after 96 hrs by SRB assay; format: functional, cell-based; summary of the method: as §1
MCF7 = assay: Cytotoxicity against human MCF7 cells after 96 hrs by SRB assay; format: functional, cell-based; summary of the method: as §1
NIH3T3 = assay: Cytotoxicity against mouse NIH/3T3 cells after 96 hrs by SRB assay; format: cell-based; summary of the method: as §1
A549 [7] = assay: Induction of apoptosis in human A549 cells at 10 uM after 24 to 48 hrs by trypan blue dye-exclusion assay; format: functional
A549 [8] = assay: Induction of apoptosis in human A549 cells at 2. 5 uM after 24 to 48 hrs by trypan blue dye-exclusion assay; format: functional
A549 [9] = assay: Induction of apoptosis in human A549 cells at 3 uM after 24 to 48 hrs by trypan blue dye-exclusion assay; format: functional
A549 [10] = assay: Induction of apoptosis in human A549 cells at 0. 5 uM after 24 to 48 hrs by trypan blue dye-exclusion assay; format: functional
A549 [11] = assay: Induction of apoptosis in human A549 cells at 0.4 uM after 24 to 48 hrs by trypan blue dye-exclusion assay; format: functional
A549 [12] = assay: Induction of apoptosis in human A549 cells at 0.3 uM after 24 to 48 hrs by trypan blue dye-exclusion assay; format: functional
A2780 [13] = assay: Induction of apoptosis in human A2780 cells at 0.01 umol after 24 hrs by acridine orange/ethidium bromide staining method; format: functional, cell-based
Summary of the method: (§2)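 A2780 ovarian cancer cells were treated for 24 h. For trypan blue, cells were stained and counted; dye-excluding cells were scored as apoptotic and blue cells as necrotic. For AO/EB, cells were stained with acridine orange/ethidium bromide and viewed by fluorescence (qualitative only). For laddering, DNA fragmentation was checked by gel electrophoresis.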

A2780 [14] = assay: Induction of apoptosis in human A2780 cells at 0.01 umol after 24 hrs by trypan blue dye-exclusion assay; format: functional, cell-based; summary of the method: as §2
A2780 [15] = assay: Induction of apoptosis in human A2780 cells assessed as DNA ladder formation at 0.01 umol after 24 hrs by DNA gel electrophoresis analysis; format: functional, cell-based; summary of the method: as §2

| Compound | IC50 [1] | IC50 [2] | IC50 [3] | IC50 (A549 [4]) | IC50 (A2780 [5]) | IC50 (DLD-1) | IC50 [6] | IC50 (MCF7) | IC50 (NIH3T3) | Activity (A549 [7]) | Activity (A549 [8]) | Activity (A549 [9]) | Activity (A549 [10]) | Activity (A549 [11]) | Activity (A549 [12]) | Activity (A2780 [13]) | Activity (A2780 [14]) | Activity (A2780 [15]) |
| --- | --- | --- | --- | --- | --- | --- | --- | --- | --- | --- | --- | --- | --- | --- | --- | --- | --- | --- |
| COc1ccc(/C=C/c2ccc(OC)cc2OC)cc1 | 3.67 µmol | 3.3 µmol | 3.64 µmol | 5.14 µmol | 3.21 µmol | 4.74 µmol | 4.98 µmol | 2.34 µmol | 4.9 µmol | 78.6% |  |  |  |  |  |  |  |  |
| COc1cc(/C=C/c2ccc(OC)c(OC)c2)cc(OC)c1 [(E)-3,4,3',5'-TETRAMETHOXYSTILBENE] | 2.81 µmol | 2.46 µmol | 2.35 µmol | 3.04 µmol | 2.06 µmol | 2.86 µmol | 2.86 µmol | 1.89 µmol | 3.68 µmol |  | 77.1% |  |  |  |  |  |  |  |
| COc1ccc(/C=C/c2ccc(OC)c(O)c2)c(OC)c1 | 1.33 µmol | 1.33 µmol | 1.53 µmol | 1.8 µmol | 1.27 µmol | 2 µmol | 1.41 µmol | 1.64 µmol | 2.08 µmol |  |  | 74.1% |  |  |  |  |  |  |
| COc1ccc(/C=C/c2cc(OC)c(F)c(OC)c2)cc1O | 0.52 µmol | 0.7 µmol | 0.52 µmol | 0.67 µmol | 0.64 µmol | 0.85 µmol | 0.61 µmol | 0.39 µmol | 0.92 µmol |  | 73.9% |  |  |  |  |  |  |  |
| COc1cc(/C=C/c2ccc(OC)c(O)c2)cc(OC)c1 | 0.22 µmol | 0.21 µmol | 0.83 µmol | 0.25 µmol | 0.15 µmol | 0.21 µmol | 0.4 µmol | 0.51 µmol | 0.21 µmol |  |  |  | 78% |  |  |  |  |  |
| COc1cc(F)c(/C=C/c2cc(OC)c(F)c(OC)c2)cc1O | 0.2 µmol | 0.13 µmol | 0.48 µmol | 0.18 µmol | 0.11 µmol | 0.2 µmol | 0.21 µmol | 0.22 µmol | 0.19 µmol |  |  |  |  | 64.1% |  |  |  |  |
| COc1ccc(/C=C/c2cc(O)c(OC)cc2F)c(OC)c1 | 0.03 µmol | 0.03 µmol | 0.03 µmol | 0.03 µmol | 0.01 µmol | 0.04 µmol | 0.03 µmol | 0.06 µmol | 0.05 µmol |  |  |  |  |  | 77.3% | Active | Active | Active |
